Assay results pooled from the literature.
Protocols differ between the studies behind these lines.
Target: cAMP-dependent protein kinase catalytic subunit alpha (PRKACA, Homo sapiens, UniProt P17612)

`O=C(Nc1c[nH]nc1C(=O)NC1CCNCC1)c1cc(F)cc(F)c1` gave a remaining binding of 100% (binding, competition with immobilised ligand; 1 µM).
`CN(C)c1nccc(-c2cnc3ncccn23)n1` has a remaining binding of 83% (binding; 1 µM).
The remaining binding of `Nc1cnc(N2CCc3cc(S(=O)(=O)Nc4c(F)cc(Cl)cc4F)cc(N4CCCC4=O)c32)nc1` is reported as 100% (cell-free assay, competition with immobilised ligand; 1 µM).
The remaining binding of `C[C@@H]1CCN(c2nccc(-c3cnn4ncccc34)n2)C1` is reported as 100% (binding; 1 µM).
With `O=C(NCCCN1CCOCC1)c1ccc(Nc2ncc(Cl)c(-c3ccc(Cl)s3)n2)cc1` the remaining binding was 100% (binding, competition with immobilised ligand; 1 µM).
For `COc1cnc(Nc2cccc(S(N)(=O)=O)c2)nc1N1CCN(c2ccccc2)C(=O)C1`, the remaining binding was 100% (binding, competition with immobilised ligand; 1 µM).
With `CS(=O)(=O)N1CCCC(NC(=O)[C@H](CCC2CCCCC2)NC(=O)c2ccc(CNc3ncnc4c3nnn4-c3ccccc3)cc2)C1` (stereo partly drawn) the remaining binding was 100% (cell-free assay, competition with immobilised ligand; 0.1 µM).
`N#Cc1ccccc1CSc1nnc2c(n1)[nH]c1ccccc12` gave a remaining binding of 72% (binding, competition with immobilised ligand; 10 µM).
For `COc1cnc(Nc2cccc(S(N)(=O)=O)c2)nc1N1CCN(c2ccccc2)CC1`, the remaining binding was 100% (binding, competition with immobilised ligand; 1 µM).
The remaining binding of `O=C(NCCCN1CCOCC1)c1ccc(Nc2nccc(-c3cc4ccccc4s3)n2)cc1` is reported as 95% (binding, competition with immobilised ligand; 1 µM).
With `CN(CCCC(F)(F)F)c1nccc(-c2cnn3ncccc23)n1` the remaining binding was 100% (binding; 1 µM).
For `O=C(c1ccc(Nc2ncc(Cl)c(-c3ccc(Cl)s3)n2)cc1)N1CCC(N2CCCC2)CC1`, the remaining binding was 97% (binding, competition with immobilised ligand; 1 µM).
The remaining binding of `CC1CCCN1c1nccc(-c2cnn3ncccc23)n1` (stereo not drawn) is reported as 100% (binding; 1 µM).
`Cc1c(C(=O)O)cc(-c2ccc(C3CCNCC3)cc2)c2ccc(-c3ccc(C(F)(F)F)cc3)cc12` has a remaining binding of 100% (cell-free assay, competition with immobilised ligand; 1 µM).
With `C[C@@H](c1ccc(-n2cnc3c(N)ncnc32)cc1)N1CCc2nn(C)c(Cc3ccccc3)c2C1=O` the remaining binding was 100% (binding, competition with immobilised ligand; 0.1 µM).
For `O=C(Nc1ccc(Oc2ccc(F)cc2)cc1)N1CCc2ncccc2[C@H]1c1ccc(F)cc1`, the remaining binding was 95% (cell-free assay, competition with immobilised ligand; 1 µM).
The remaining binding of `FC(F)(F)Oc1cccc(-c2cnc3ccc(-c4ccncc4)nn23)c1` is reported as 91% (cell-free assay, competition with immobilised ligand; 5 µM).
`O=C(N1CCS(=O)(=O)CC1)N1C[C@H](c2ccc(OC(F)(F)F)cc2)C[C@H](c2nc(C3CC3)no2)C1` gave a remaining binding of 100% (cell-free assay, competition with immobilised ligand; 1 µM).
`CC(C)(C)c1ccc(-c2nc(CBr)nn2-c2cccc(O)c2)cc1` has a remaining binding of 86% (cell-free assay, competition with immobilised ligand; 10 µM).
With `C[C@@H]1CN(c2ccc3ncc(-c4ccc5[nH]nc(C6CC6)c5c4)n3n2)C[C@H](C)O1` the remaining binding was 88% (binding, competition with immobilised ligand; 50 nM).
`c1ccc(N2CCN(Cc3nc4ccccc4[nH]3)CC2)nc1` gave a remaining binding of 91% (cell-free assay, competition with immobilised ligand; 1 µM).
